Measured values of several laboratories.
Compare with care: the assays were run in different laboratories.
Target: Ankyrin repeat and protein kinase domain-containing protein 1 (ANKK1, Homo sapiens, UniProt Q8NFD2)
Residues used in one study (Q8NFD2 1-765): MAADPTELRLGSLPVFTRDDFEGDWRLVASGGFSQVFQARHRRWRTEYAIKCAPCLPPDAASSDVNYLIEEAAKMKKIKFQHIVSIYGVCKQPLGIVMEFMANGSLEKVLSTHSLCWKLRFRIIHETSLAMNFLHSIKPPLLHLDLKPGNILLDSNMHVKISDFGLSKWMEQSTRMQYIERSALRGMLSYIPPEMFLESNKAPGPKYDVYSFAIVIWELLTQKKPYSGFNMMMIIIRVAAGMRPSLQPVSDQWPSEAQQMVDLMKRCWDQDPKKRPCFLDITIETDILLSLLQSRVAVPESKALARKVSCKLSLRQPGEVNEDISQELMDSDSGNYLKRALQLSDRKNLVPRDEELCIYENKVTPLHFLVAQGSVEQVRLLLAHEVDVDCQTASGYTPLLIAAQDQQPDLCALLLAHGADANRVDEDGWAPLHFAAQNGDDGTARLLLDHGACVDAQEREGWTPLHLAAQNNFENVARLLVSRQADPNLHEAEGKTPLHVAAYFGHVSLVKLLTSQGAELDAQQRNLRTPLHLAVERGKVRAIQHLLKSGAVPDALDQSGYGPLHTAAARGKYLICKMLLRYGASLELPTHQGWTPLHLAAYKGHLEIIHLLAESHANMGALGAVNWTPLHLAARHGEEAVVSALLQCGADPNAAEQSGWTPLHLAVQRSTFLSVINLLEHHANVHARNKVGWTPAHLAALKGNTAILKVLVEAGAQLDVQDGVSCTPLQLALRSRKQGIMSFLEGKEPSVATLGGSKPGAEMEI

SMILES	read-out	method	tested at	remaining binding [%]
N[C@@H]1CCN(c2nccc(-c3cnn4ncccc34)n2)C1	binding		1 µM	100
N#Cc1ccc(Nc2ccc3[nH]c(=O)[nH]c3c2)c(Cl)c1	cell-free assay	competition with immobilised ligand	1 µM	100
O=C(Nc1c[nH]nc1C(=O)NC1CCNCC1)c1cc(F)cc(F)c1	binding	competition with immobilised ligand	1 µM	100
COc1ccnn2ncc(-c3ccnc(N(C)C)n3)c12	binding		1 µM	78
CO[C@@H](C)c1c(Nc2ccc([C@@H](N(C)C(=O)C3CCS(=O)(=O)CC3)C(F)(F)F)cc2)cnc2cc(Cl)nn12	cell-free assay	competition with immobilised ligand	1 µM	100
FC(F)(F)Oc1cccc(-c2cnc3ccc(-c4ccncc4)nn23)c1	cell-free assay	competition with immobilised ligand	5 µM	70
CCC(=O)N[C@@H]1CC[C@H](C(=O)N(C)c2ccc(-c3nc4ccccc4o3)cc2)C1	cell-free assay	competition with immobilised ligand	1 µM	100
O=C(c1ccc(Nc2nccc(-c3cc4ccccc4s3)n2)cc1)N1CCC(N2CCCC2)CC1	binding	competition with immobilised ligand	1 µM	71
COc1ncc2cc3ccccc3nc2c1C#N	cell-free assay	competition with immobilised ligand	5 µM	100
COc1cnc(Nc2cccc(S(N)(=O)=O)c2)nc1N1CCN(c2ccccc2)CC1	binding	competition with immobilised ligand	1 µM	97
c1cncc(-c2cccc(Nc3nccc(NC4CCCCC4)n3)c2)c1	binding	competition with immobilised ligand	10 µM	47
C[C@@H]1CCN(c2nccc(-c3cnn4ncccc34)n2)C1	binding		1 µM	81
O=C(NCCCC1CCCCC1)c1ccc(CNC(=O)c2cnn(-c3ccccc3)c2C(F)(F)F)cc1	cell-free assay	competition with immobilised ligand	0.1 µM	100
CN(c1nccc(-c2cnn3ncccc23)n1)C1CC1	binding		1 µM	100
C[C@@]1(Cc2ccc(C#N)cc2)C(=O)N(c2cc(Cl)cc(Cl)c2)c2ncc(C(=O)NC3(c4nc(C5CCC5)no4)CC3)n21	cell-free assay	competition with immobilised ligand	1 µM	100
Cc1cnc(Nc2ccc(C(=O)N3CCC(N4CCCC4)CC3)cc2)nc1-c1cc2ccccc2s1	binding	competition with immobilised ligand	1 µM	62
CNC(=O)[C@@H]1CC[C@@H](n2c(-c3ccc4cnccc4c3)nc3ccc(C(=O)NCc4cccc(C(N)=O)c4)cc32)C1	binding	competition with immobilised ligand	1 µM	100
CN(CCCC(F)(F)F)c1nccc(-c2cnn3ncccc23)n1	binding		1 µM	95
COc1ccc2cc(OCC3(C(=O)O)CN(C(=O)c4ccc(F)cc4)C3)ccc2c1	cell-free assay	competition with immobilised ligand	1 µM	86
O=C(NCCCN1CCOCC1)c1ccc(Nc2nccc(-c3cc4ccccc4s3)n2)cc1	binding	competition with immobilised ligand	1 µM	71
